# Measurements pooled from the literature.
# Lines come from different studies, so protocols differ.
SMILES,target or system,assay,conditions,endpoint,result
N[C@@H](CO)C(=O)Nc1ccccc1/N=c1\cc(-c2ccc3c(c2)OCO3)oc2ccccc12,MCF7,"cell growth or viability, CCK-8",1 µM,inhibition,16.3%
C=CC(=O)ON=C1C=CC(=C(C#N)c2ccccc2)C=C1,Candidozyma auris,"microbial growth, broth dilution",48 h,MIC,16 µg/mL
CC(C)=CC1NCCc2cc(O)c(O)cc21 (centres unmarked),,"DPPH scavenging, absorbance","30 min, dark",IC50,54.2 µM
C[C@H](N)C(=O)Nc1ccccc1/N=c1\cc(-c2ccc3c(c2)OCCO3)oc2c([N+](=O)[O-])cccc12,MCF7,"cell growth or viability, CCK-8",1 µM,inhibition,6.59%
CCOC(=O)C1=C(CCl)NC(=O)NC1c1cccc(C)c1 (centres unmarked),,DPPH scavenging,,IC50,70.7 µM
COc1cccc(C2NCCc3cc(O)c(O)cc32)c1 (centres unmarked),,"DPPH scavenging, absorbance","30 min, dark",IC50,18.2 µM
C[C@H](N)C(=O)Nc1ccccc1/N=c1\cc(-c2ccc3c(c2)OCCO3)oc2c(N)cccc12,MCF7,"cell growth or viability, CCK-8",1 µM,inhibition,7.27%
C#CCOC(=O)ON=C1C=CC(=C(C#N)c2ccccc2)C=C1,Candidozyma auris,"microbial growth, broth dilution",48 h,MIC,16 µg/mL
CCOC(=O)C1=C(CCl)NC(=O)NC1c1ccc(F)cc1F (centres unmarked),,DPPH scavenging,,IC50,117 µM
Oc1ccc(C2NCCc3cc(O)c(O)cc32)cc1O (centres unmarked),,"DPPH scavenging, absorbance","30 min, dark",IC50,8.14 µM
CCOC(=O)C1=C(CSC2=NCCS2)NC(=O)NC1c1cccc(C)c1 (centres unmarked),,DPPH scavenging,,IC50,224 µM
CCCCCCCCCCCCCCCCCC1NCCc2cc(O)c(O)cc21 (centres unmarked),,"DPPH scavenging, absorbance","30 min, dark",IC50,34.8 µM
N#CC(=C1C=CC(=NOC(=O)OCc2ccccc2)C=C1)c1ccccc1,Candidozyma auris,"microbial growth, broth dilution",48 h,MIC,64 µg/mL
CCOC(=O)C1=C(CSC2=NCCS2)NC(=O)NC1c1ccc(F)cc1 (centres unmarked),,DPPH scavenging,,IC50,157 µM
NCCCC(=O)Nc1ccccc1/N=c1\cc(-c2ccc3c(c2)OCO3)oc2ccccc12,MCF7,"cell growth or viability, CCK-8",1 µM,inhibition,10.2%
CCOC(=O)C1=C(CCl)NC(=O)NC1c1ccc(C)cc1 (centres unmarked),,DPPH scavenging,,IC50,235 µM
COc1cc(C2NCCc3cc(O)c(O)cc32)ccc1O (centres unmarked),,"DPPH scavenging, absorbance","30 min, dark",IC50,8.15 µM
C#CCON=C1C=CC(=C(C#N)c2ccccc2)C=C1,Candidozyma auris,"microbial killing, broth dilution",48 h,MFC,64 µg/mL
CCCCCCCCC1NCCc2cc(O)c(O)cc21 (centres unmarked),,"DPPH scavenging, absorbance","30 min, dark",IC50,65.3 µM
CCOC(=O)C1=C(CSC2=NCCS2)NC(=O)NC1c1cccc(OC)c1 (centres unmarked),,DPPH scavenging,,IC50,150 µM
COCCC(=O)Nc1ccccc1/N=c1\cc(-c2ccc3c(c2)OCO3)oc2ccccc12,MCF7,"cell growth or viability, CCK-8",1 µM,inhibition,9.24%
O=C(C[C@@H](C(F)F)n1ccc(F)n1)N1CCC(O)(Cn2cnc3c(cnn3-c3ccc(F)cc3)c2=O)CC1,CAPAN-1,"cell growth or viability, SRB","20 µM, 5 days",viability,24%
CC(=O)ON=C1C=CC(=C(C#N)c2ccccc2)C=C1,Candidozyma auris,"microbial killing, broth dilution",48 h,MFC,16 µg/mL
